Bioassay records: PubChem, several laboratories
A selection: hits, their analogues and other compounds. The true share with any hit is near 4%.
TAAR1 ag – human TAAR1 agonism. Q96RJ0. CHO RD-HGA16 TAAR1, Fluo-8 calcium fluorescence; vehicle wells 0%, saturating PEA agonist 100%. activation, % at 3 µM. hit rate 0.99% among 360,000;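 active = activation above the mean activation of all test compounds in the run plus 3 SD, cut at about 38% in these data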
Target sequence (Q96RJ0 whole entry, looked up): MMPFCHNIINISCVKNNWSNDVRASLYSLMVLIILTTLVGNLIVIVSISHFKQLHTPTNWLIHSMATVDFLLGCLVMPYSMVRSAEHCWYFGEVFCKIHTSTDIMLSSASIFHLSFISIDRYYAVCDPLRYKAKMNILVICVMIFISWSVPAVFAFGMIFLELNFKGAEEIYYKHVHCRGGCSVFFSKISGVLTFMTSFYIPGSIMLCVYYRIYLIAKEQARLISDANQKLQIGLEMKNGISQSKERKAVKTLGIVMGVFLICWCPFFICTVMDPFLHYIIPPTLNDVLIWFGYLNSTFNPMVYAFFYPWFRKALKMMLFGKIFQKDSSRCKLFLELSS
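System: CHO-derived RD-HGA16 cells with stable Gα16 and human TAAR1. Times: 17-24 h plating, Fluo-8 75 min 37 °C, 30 min RT. Measured by: calcium-sensitive Fluo-8 signal, excitation 470-495, emission 515-575 nm. Read-out basis: % activation relative to PEA EC100 response. Control set: DMSO and PEA EC100. Repeats: no replicates (n 1).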
DAGLB inhibitor – diacylglycerol lipase beta (human) inhibition; HEK293T DAGLB membrane lysate, EnzChek fluorogenic substrate; Q8NCG7; inhibition, % at 5.17 µM; hit rate 0.059% among 340,000; in the data active = inhibition above about 34%;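 also: 0% = enzyme with vehicle and 100% = wells lacking enzyme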
MPTP block – inhibitors of mitochondrial permeability transition pore | isolated mouse mitochondria, Ca2+ swelling absorbance, 30 min | inhibition, % at 10 µM | hit rate 1.4% among 360,000;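 active = inhibition of 50% or more, scaled per plate between neutral and stimulator controls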;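 also: 0% = DMSO wells given calcium and 100% = 1 mM EGTA wells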
TAAR1 antag – human TAAR1 antagonism; CHO RD-HGA16 TAAR1, Fluo-8 calcium fluorescence, antagonist; inhibition, % at 3 µM; hit rate 1.5% among 360,000;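 active = inhibition above a per-plate cutoff, the mean inhibition of test compounds on that plate plus 3 SD, cut at about 49% in these data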;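 also: 0% = DMSO plus EC80 beta-PEA response and 100% = DMSO alone without agonist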
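Test system – hTAAR1-expressing CHO RD-HGA16 cells, Gα16-coupled · Also added – β-PEA at EC80 concentration, post-compound challenge · Compound – 3 µM, single point · Incubation – dye loading 75 min at 37 °C, then 30 min room temperature · Measured by – Fluo-8 intracellular calcium dye fluorescence, real-time kinetic reads · Benchmarks – vehicle and agonist controls · Replicates – singlicate, one well per test compound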
GPR7 antagonist – human neuropeptides B/W receptor 1 antagonism. AID 1861. GPR7-expressing cells, fluorescence antagonist assay. inhibition, % at 4.4 µM. hit rate 1.1% among 290,000. P48145; in the data active = inhibition above about 16%, passing the limit was not always enough;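 also: cells stimulated with the agonist NPW; 0% = agonist with vehicle and 100% = vehicle without agonist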
TAAR1 ag confirm – human TAAR1 agonism, confirmed; shares compounds with TAAR1 ag; CHO RD-HGA16 TAAR1, Fluo-8 calcium fluorescence; scaled: DMSO 0%, maximal phenethylamine 100%; activation, % at 3 µM; hit rate 82% among 2,400; AID 651783;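 active = activation above a cutoff set at the run's mean compound activation plus 3 SD, cut at about 39% in these data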
Ga16 ag counter – nonselective agonism, TAAR1 counter-screen | activation, % at 3 µM | CHO-Ga16 parental, Fluo-8 calcium fluorescence; normalized to maximal ATP response, DMSO zero | hit rate 50% among 2,400 | AID 651787 | shares compounds with TAAR1 ag;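 active = activation above the run cutoff, the mean activation over all tested wells plus 3 SD, cut at about 12% in these data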;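 also: 0% = DMSO wells and 100% = maximal ATP response on the peak over basal ratio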
TAAR1 desens – human TAAR1 agonist that also desensitizes the receptor; shares compounds with TAAR1 ag; CHO RD-HGA16 hTAAR1, Fluo-8 calcium, beta-PEA response inhibition; inhibition, % at 3 µM; hit rate 46% among 2,400;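 active = inhibition above the run cutoff, the mean inhibition of all test compounds plus 3 SD, cut at about 49% in these data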;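 also: beta-PEA stimulus applied at its EC80; loss of beta-PEA calcium signal after compound pretreatment read as receptor desensitization; 0% = DMSO with beta-PEA at EC80 and 100% = DMSO alone without agonist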
Ga16 nonsel ant – nonselective Ga16 antagonism, counter-screen; hit rate 39% among 2,400; CHO-Ga16 ATP-induced calcium, Fluo-8 fluorescence; inhibition, % at 3 µM; AID 651952; shares compounds with TAAR1 ag;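 active = inhibition above the plate's mean compound inhibition plus 3 SD, computed per plate, cut at about 22% in these data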;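 also: 0% = EC80 ATP with DMSO and 100% = DMSO wells without ATP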
* hit, by the source's call; · = no result shown.

SMILES	TAAR1 ag	DAGLB inhibitor	MPTP block	TAAR1 antag	GPR7 antagonist	TAAR1 ag confirm	Ga16 ag counter	TAAR1 desens	Ga16 nonsel ant
CCCCCn1c(=O)[nH]c2cc(C(=O)NCCc3ccc(OC)c(OC)c3)ccc2c1=O	4.9	1.2	1.6	2.8	5.5	·	·	·	·
Cc1ccc(S(=O)(=O)Nc2ccc(NC(=O)c3c(F)c(F)c(F)c(F)c3F)cc2)cc1	117.0*	-2.1	1.5	66.2*	77.6*	115.5*	71.5*	99.7*	66.8*
COc1cccc(Nc2nc(C(N)Cc3ccc(C(F)(F)F)cc3)cs2)n1 (centres undefined)	60.3*	·	5.8	28.3	·	51.9*	38.4*	54.5*	58.6*
O=S(=O)(NC1=NCCC1)c1cccc(NC(=S)NCCc2ccccc2)c1	62.4*	0.5	1.6	-5.0	-1.5	11.5	3.7	6.2	8.0
O=C(NCCc1ccccc1)c1cc(-c2ccco2)on1	46.9*	-6.1	0.0	-12.5	3.5	44.1*	1.6	5.8	2.3
CN1CCNC(=O)C1CC(=O)NCCc1ccccc1F (centres undefined)	74.3*	2.0	-0.7	29.9	4.6	88.7*	2.0	59.3*	5.5
O=C(Nc1ccc(F)cc1)Nc1ccc(Cl)cn1	0.9	2.7	6.2	9.2	-8.2	·	·	·	·
OCCN(Cc1cccnc1)Cc1ccccn1	1.8	-3.4	-3.7	-13.9	·	·	·	·	·
COc1ccc2cc(CN(CCc3ccccc3)Cc3nnnn3Cc3ccco3)c(=O)[nH]c2c1	79.9*	2.4	-3.6	49.2*	-11.1	45.9*	8.1	48.7*	26.6*
COc1ccc(-c2ccc3c(n2)CCCN3S(=O)(=O)c2ccc(C(F)(F)F)cc2)cc1	0.2	·	·	-40.6	·	·	·	·	·
O=C(Nc1ccc(S(=O)(=O)NC2=NCCCCC2)cc1)c1ccc(Cl)c([N+](=O)[O-])c1	-0.3	3.0	-2.2	0.3	·	·	·	·	·
CC(=NCCc1ccccc1)C1=C(O)C(c2ccccc2)OC1=O (centres undefined)	73.0*	0.1	-2.2	14.3	-5.8	77.0*	1.9	37.4	11.1
O=C(NC(=S)NNC(=O)c1ccco1)c1ccc(Br)cc1	94.3*	-0.6	0.1	27.0	-1.0	92.1*	72.0*	35.9	32.3*
COc1ccc(C(CNC(=O)c2oc3c(Cl)cccc3c2C)N2CCCC2)cc1 (centres undefined)	10.3	-6.7	3.9	-14.7	·	·	·	·	·
CCOC(=O)c1ccc(NC(=O)NCCc2ccccc2OC)cc1	12.8	-12.1	2.9	18.8	-4.8	·	·	·	·
Cc1ccc(S(=O)(=O)c2c(C)nn(C(C)(C)C)c2OC(=O)c2cccs2)cc1	1.0	-9.5	-0.4	-5.7	-13.8	·	·	·	·
CCCOc1ccc(C(=O)NNC(=S)NC(=O)c2ccco2)cc1	156.4*	2.6	19.5	105.1*	13.9	147.2*	119.3*	103.6*	71.6*
CC(C)c1ccc(NC(=O)c2cccc(NC3=NC4CS(=O)(=O)CC4S3)c2)cc1 (centres undefined)	2.7	0.5	-0.8	-26.1	0.2	·	·	·	·
Cc1ccc(S(=O)(=O)n2nc(OC(=O)c3cccs3)cc2N)cc1	92.5*	10.8	-0.5	-1.6	5.4	64.5*	33.1*	19.6	14.0
O=C(NCN1CCc2ccccc2C1)c1cnccn1	95.3*	1.5	-0.6	56.6*	-6.1	87.6*	-0.2	65.3*	8.0
O=C(Cc1ccccc1)NC(NCCc1ccccc1)C(Cl)(Cl)Cl (centres undefined)	43.5*	3.5	-0.1	8.6	-2.5	49.9*	2.3	15.0	7.6
Cc1cc(C)c(C(=O)OCC(=O)NC(=O)c2ccccc2)c(C)c1	58.5*	-2.1	-1.0	69.6*	·	6.3	6.5	45.6	34.0*
